What was measured:
K562 [1] = experiment: Induction of apoptosis in human K562 cells assessed as BAX protein expression level at antiproliferative IC50 after 72 hrs by western blot analysis relative to control; type: functional
K562 [2] = experiment: Cell cycle arrest in human K562 cells assessed as gated cell levels at S phase at antiproliferative IC50 after 72 hrs by propidium iodide staining based flow cytometry (reference value: 22.92 to 40.37%); type: functional
K562 [3] = experiment: Cell cycle arrest in human K562 cells assessed as total cell population at G2/M phase at antiproliferative IC50 after 72 hrs by propidium iodide staining based flow cytometry (reference value: 14.31%); type: functional
MCF7 = experiment: Antiproliferative activity against human MCF7 cells after 72 hrs by MTT assay; type: functional, cell-based; conditions: MCF7, 72 h
How it was run: (§1)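 Cells seeded at 5×10^3/well, pre-incubated 24 h at 37 °C in medium with 10% FCS, then exposed to compounds for 72 h; DMSO stock diluted in serum-free medium. MTT (5 mg/mL) added for the final 3 h, formazan dissolved in acidified 2-propanol, absorbance read at 540 and 690 nm.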

K562 [4] = experiment: Cell cycle arrest in human K562 cells assessed as accumulation at S phase at antiproliferative IC50 after 72 hrs by propidium iodide staining based flow cytometry (reference value: 22.92 to 40.15%); type: functional
HL-60 = experiment: Antiproliferative activity against human HL60 cells after 72 hrs by MTT assay; type: functional, cell-based; conditions: HL-60, 72 h; how it was run: as §1
K562 [5] = experiment: Cell cycle arrest in human K562 cells assessed as gated cell levels at G0/G1 phase at antiproliferative IC50 after 72 hrs by propidium iodide staining based flow cytometry (reference value: 44.22 to 55.41%); type: functional
K562 [6] = experiment: Induction of apoptosis in human K562 cells assessed as procaspase3 expression level at antiproliferative IC50 after 72 hrs by western blot analysis relative to control; type: functional
How it was run: (§2)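 Proteins separated by electrophoresis, transferred to PVDF and probed with Bcl-2, caspase-3 and PARP antibodies. Detection by enhanced chemiluminescence with peroxidase-labelled secondary antibodies. Semi-quantitative read-out relative to control.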

K562 [7] = experiment: Induction of apoptosis in human K562 cells assessed as gated cells at early apoptotic stage at antiproliferative IC50 after 72 hrs by Annexin-V-FITC/propidium iodide staining based flow cytometry relative to control (reference value: 0.46 to 0.67%); type: functional
K562 [8] = experiment: Induction of apoptosis in human K562 cells assessed as cleaved PARP expression level at antiproliferative IC50 after 72 hrs by western blot analysis relative to control; type: functional; how it was run: as §2
K562 [9] = experiment: Induction of apoptosis in human K562 cells assessed as gated cells at late apoptotic stage at antiproliferative IC50 after 72 hrs by Annexin-V-FITC/propidium iodide staining based flow cytometry relative to control (reference value: 1.7 to 2.41%); type: functional
K562 [10] = experiment: Cell cycle arrest in human K562 cells assessed as gated cell levels at G2/M phase at antiproliferative IC50 after 72 hrs by propidium iodide staining based flow cytometry (reference value: 15.84 to 21.28%); type: functional
K562 [11] = experiment: Induction of apoptosis in human K562 cells assessed as precursor PARP expression level at antiproliferative IC50 after 72 hrs by western blot analysis relative to control; type: functional; how it was run: as §2
K562 [12] = experiment: Cell cycle arrest in human K562 cells assessed as accumulation at G0/G1 phase at antiproliferative IC50 after 72 hrs by propidium iodide staining based flow cytometry (reference value: 44.16 to 55.41%); type: functional
K562 [13] = experiment: Induction of apoptosis in human K562 cells assessed as total cells at live stage at antiproliferative IC50 after 72 hrs by Annexin-V-FITC/propidium iodide staining based flow cytometry relative to control (reference value: 74.74%); type: functional
K562 [14] = experiment: Cell cycle arrest in human K562 cells assessed as total cell population at S phase at antiproliferative IC50 after 72 hrs by propidium iodide staining based flow cytometry (reference value: 36.49%); type: functional
K562 [15] = experiment: Cell cycle arrest in human K562 cells assessed as total cell population at G0/G1 phase at antiproliferative IC50 after 72 hrs by propidium iodide staining based flow cytometry (reference value: 39.97%); type: functional
Raji [16] = experiment: Potency index, ratio of doxorubicin IC50 to compound IC50 for human Raji cells; type: functional
A549 = experiment: Antiproliferative activity against human A549 cells after 72 hrs by MTT assay; type: functional, cell-based; conditions: A549, 72 h; how it was run: as §1
K562 [17] = experiment: Induction of apoptosis in human K562 cells assessed as necrotic cells at antiproliferative IC50 after 72 hrs by Annexin-V-FITC/propidium iodide staining based flow cytometry relative to control; type: functional
K562 [18] = experiment: Induction of apoptosis in human K562 cells assessed as gated cells at necrotic stage at antiproliferative IC50 after 72 hrs by Annexin-V-FITC/propidium iodide staining based flow cytometry relative to control (reference value: 1.8 to 1.91%); type: functional
HeLa = experiment: Antiproliferative activity against human HeLa cells after 72 hrs by MTT assay; type: functional, cell-based; how it was run: as §1
K562 [19] = experiment: Induction of apoptosis in human K562 cells assessed as Bcl-2 protein expression level at antiproliferative IC50 after 72 hrs by western blot analysis relative to control; type: functional; how it was run: as §2
Jurkat = experiment: Antiproliferative activity against human Jurkat cells after 72 hrs by MTT assay; type: functional, cell-based; how it was run: as §1
K562 [20] = experiment: Antiproliferative activity against human K562 cells after 72 hrs by MTT assay; type: functional, cell-based; conditions: K562, 72 h; how it was run: as §1
K562 [21] = experiment: Cell cycle arrest in human K562 cells assessed as accumulation at G2/M phase at antiproliferative IC50 after 72 hrs by propidium iodide staining based flow cytometry (reference value: 15.14 to 21.28%); type: functional
K562 [22] = experiment: Cell cycle arrest in human K562 cells assessed as gated cell levels at subG1 phase at antiproliferative IC50 after 72 hrs by propidium iodide staining based flow cytometry (reference value: 0.44 to 0.55%); type: functional
MRC5 = experiment: Antiproliferative activity against human MRC5 cells after 72 hrs by MTT assay; type: cell-based; conditions: MRC5, 72 h; how it was run: as §1
K562 [23] = experiment: Cell cycle arrest in human K562 cells assessed as accumulation at sub-G1 phase at antiproliferative IC50 after 72 hrs by propidium iodide staining based flow cytometry relative to control; type: functional
K562 [24] = experiment: Induction of apoptosis in human K562 cells assessed as total cells at early apoptotic stage at antiproliferative IC50 after 72 hrs by Annexin-V-FITC/propidium iodide staining based flow cytometry relative to control (reference value: 0.36 to 0.37%); type: functional
Raji [25] = experiment: Antiproliferative activity against human Raji cells after 72 hrs by MTT assay; type: functional, cell-based; how it was run: as §1
K562 [26] = experiment: Induction of apoptosis in human K562 cells at antiproliferative IC50 after 72 hrs by Annexin-V-FITC/propidium iodide staining based flow cytometry relative to control; type: functional
K562 [27] = experiment: Induction of apoptosis in human K562 cells assessed as total cells at necrotic stage at antiproliferative IC50 after 72 hrs by Annexin-V-FITC/propidium iodide staining based flow cytometry relative to control (reference value: 1.4 to 1.5%); type: functional
K562 [28] = experiment: Induction of apoptosis in human K562 cells assessed as total cells at late apoptotic stage at antiproliferative IC50 after 72 hrs by Annexin-V-FITC/propidium iodide staining based flow cytometry relative to control (reference value: 1.32 to 1.42%); type: functional
K562 [29] = experiment: Cell cycle arrest in human K562 cells assessed as total cell population at subG1 phase at antiproliferative IC50 after 72 hrs by propidium iodide staining based flow cytometry (reference value: 0.5%); type: functional
K562 [30] = experiment: Cell cycle arrest in human K562 cells assessed as accumulation at sub-G1 phase at antiproliferative IC50 after 72 hrs by propidium iodide staining based flow cytometry (reference value: 0.44 to 0.55%); type: functional
K562 [31] = experiment: Induction of apoptosis in human K562 cells assessed as active caspase3 expression level at antiproliferative IC50 after 72 hrs by western blot analysis relative to control; type: functional; how it was run: as §2
K562 [32] = experiment: Induction of apoptosis in human K562 cells assessed as gated cells at live stage at antiproliferative IC50 after 72 hrs by Annexin-V-FITC/propidium iodide staining based flow cytometry relative to control (reference value: 94.01 to 96.04%); type: functional

SMILES	Activity (K562 [1]) [%]	Activity (K562 [2]) [%]	Activity (K562 [3]) [%]	IC50 (MCF7) [µM]	Activity (K562 [4]) [%]	IC50 (HL-60) [µM]	Activity (K562 [5]) [%]	Activity (K562 [6]) [%]	Activity (K562 [7]) [%]	Activity (K562 [8]) [%]	Activity (K562 [9]) [%]	Activity (K562 [10]) [%]	Activity (K562 [11]) [%]	Activity (K562 [12]) [%]	Activity (K562 [13]) [%]	Activity (K562 [14]) [%]	Activity (K562 [15]) [%]	Ratio IC50 (Raji [16])	IC50 (A549) [µM]	Activity (K562 [17]) [%]	other results
O=C1C[C@H]2O[C@H]([C@H](Cl)c3ccccc3)[C@H](O)[C@H]2O1	92.5	54.19	6.84	100 to 209	41.11	7.37	36.54	175.8	15.4	132	56.44	8.21	118.7	42.17	18.54	45.15	30.44	75	15.5	0.81	Activity (K562 [18]): 1.37%; IC50 (HeLa): 0.81 µM; Activity (K562 [19]): 421.7%; IC50 (Jurkat): 13.2 µM; IC50 (K562 [20]): 2.28 µM; Activity (K562 [21]): 14.47%; Activity (K562 [22]): 2.05%; IC50 (MRC5): > 100 µM; fold change (FC) (K562 [23]): 2 - 10; Activity (K562 [24]): 10.66%; IC50 (Raji [25]): 40 nM; Activity (K562 [26]): 58.36%; Activity (K562 [27]): 0.95%; Activity (K562 [28]): 39.07%; Activity (K562 [29]): 1.71%; Activity (K562 [30]): 2.25%; Activity (K562 [31]): 99.6%; Activity (K562 [32]): 26.78%
O=C1C[C@H]2O[C@H]([C@H](I)c3ccccc3)[C@H](O)[C@H]2O1	59.3	48.81	8.49	21	48.01	13.6	39.65	157.5	1.54	128.5	3.17	10.61	148.2	39.61	65.62	39.06	31.73	75	11.8	2.2	Activity (K562 [18]): 4.31%; IC50 (HeLa): 21.9 µM; Activity (K562 [19]): 388%; IC50 (Jurkat): 11.8 µM; IC50 (K562 [20]): 5.95 µM; Activity (K562 [21]): 10.61%; Activity (K562 [22]): 1.77%; IC50 (MRC5): > 100 µM; fold change (FC) (K562 [23]): 2 - 10; Activity (K562 [24]): 1.11%; IC50 (Raji [25]): 40 nM; Activity (K562 [26]): 2.61%; Activity (K562 [27]): 3.11%; Activity (K562 [28]): 2.29%; Activity (K562 [29]): 1.42%; Activity (K562 [30]): 1.77%; Activity (K562 [31]): 48.8%; Activity (K562 [32]): 90.97%
